# According to ChEMBL document CHEMBL3124885, “Discovery of 7-tetrahydropyran-2-yl chromans: β-site amyloid precursor protein cleaving enzyme 1 (BACE1) inhibitors that reduce amyloid β-protein (Aβ) in the central nervous system” (J Med Chem, 2014):
# Assays:
# [1] = Drug uptake in Sprague-Dawley rat CSF at 60 mg/kg, po measured at 3 hrs; format: ADME, organism-based, Cerebrospinal fluid; set-up: dose 60 mg/kg, route oral; settings: read-out: Drug uptake
# Summary of the method: (§1)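 Male Sprague−Dawley rats dosed orally at 60 mg/kg in 1% CMC/0.5% Tween/5 mM citrate in H₂O; CSF compound concentration (nM) at 1–12 h.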
# [2] = Ratio of unbound drug level in brain to plasma in CD-1 mouse measured at 1 hr; format: ADME; settings: mouse, 1 h
# Summary of the method: (§2)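 Male CD-1 mice given 10 mg/kg po, 3 per cohort; plasma and brain collected at 1 and 4 h. Free brain/plasma ratio from unbound concentrations; coverage ratio = free brain concentration divided by HEK293 Aβ₁₋₄₀ cell IC50.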
# [3] = test system: Brain; experiment: Fraction unbound in Sprague-Dawley rat brain at 60 mg/kg, po measured at 5 hrs; format: ADME, organism-based; set-up: dose 60 mg/kg, route oral; settings: in vivo
# Summary of the method: (§3)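 Male Sprague–Dawley rats dosed 60 mg/kg po in 1% CMC/0.5% Tween/5 mM citrate in H₂O; plasma, brain and CSF taken at 1, 3, 5, 8 and 12 h; unbound plasma and brain levels and their ratio determined.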
# [4] = Unbound plasma concentration in Hartley guinea pig at 60 mg/kg, po measured at 1 hr; format: ADME, organism-based, Cavia porcellus; set-up: dose 60 mg/kg, route oral; settings: in vivo
# Summary of the method: (§4)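 Male Hartley guinea pigs were dosed orally at 30, 60 or 100 mg/kg, with six or eight animals per cohort. The vehicle was either a suspension in 1% CMC/0.5% Tween/5 mM citrate in H₂O or a 40/10/50 PEG/EtOH/H₂O solution, depending on compound. Unbound plasma concentration was sampled at 1–12 h post-dose alongside brain, CSF and CSF Aβ₁₋₄₀.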
# [5] = test system: Plasma; experiment: Unbound plasma concentration in Sprague-Dawley rat at 60 mg/kg, po measured at 1 hr; format: ADME, organism-based; set-up: dose 60 mg/kg, route oral; settings: in vivo
# Summary of the method: (§5)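 Male Sprague-Dawley rats were given a single 60 mg/kg oral dose in 1% CMC/0.5% Tween/5 mM citrate in H₂O. Free plasma concentration was determined at 1, 3, 5, 8 and 12 h. Brain, CSF and CSF Aβ₁₋₄₀ were sampled at the same times.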
# [6] = Drug uptake in Hartley guinea pig CSF at 60 mg/kg, po measured at 5 hrs; format: ADME, organism-based, Cavia porcellus, Cerebrospinal fluid; set-up: dose 60 mg/kg, route oral; settings: read-out: Drug uptake
# Summary of the method: (§6)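 Male Hartley guinea pigs, oral dosing (CMC/Tween/citrate suspension or PEG/EtOH/H₂O solution), six or eight animals per cohort; CSF drug concentration (nM) measured at each time point.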
# [7] = Drug uptake in Sprague-Dawley rat CSF at 60 mg/kg, po measured at 1 hr; format: ADME, organism-based, Cerebrospinal fluid; set-up: dose 60 mg/kg, route oral; settings: read-out: Drug uptake; summary of the method: as §1
# [8] = Drug uptake in Hartley guinea pig CSF at 60 mg/kg, po measured at 8 hrs; format: ADME, organism-based, Cavia porcellus, Cerebrospinal fluid; set-up: dose 60 mg/kg, route oral; settings: read-out: Drug uptake; summary of the method: as §6
# [9] = Drug uptake in Sprague-Dawley rat CSF at 60 mg/kg, po measured at 5 hrs; format: ADME, organism-based, Cerebrospinal fluid; set-up: dose 60 mg/kg, route oral; settings: read-out: Drug uptake; summary of the method: as §1
# [10] = Unbound plasma concentration in Hartley guinea pig at 100 mg/kg, po measured at 3 hrs; format: ADME, organism-based, Cavia porcellus; set-up: dose 100 mg/kg, route oral; settings: in vivo; summary of the method: as §4
# [11] = test system: Brain; experiment: Fraction unbound in CD-1 mouse brain at 10 mg/kg, po measured at 4 hrs; format: ADME, organism-based; set-up: dose 10 mg/kg, route oral; settings: in vivo
# Summary of the method: (§7)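 Male CD-1 mice, 3 per cohort, dosed 10 mg/kg orally; brains harvested at 1 and 4 h.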
# [12] = Unbound plasma concentration in Hartley guinea pig at 30 mg/kg, po measured at 3 hrs; format: ADME, organism-based, Cavia porcellus; set-up: dose 30 mg/kg, route oral; settings: in vivo; summary of the method: as §4
# [13] = Cmax in cynomolgus monkey CSF at 100 mg/kg, po measured at 2 hrs; format: ADME, organism-based, Macaca fascicularis, Cerebrospinal fluid; set-up: dose 100 mg/kg, route oral
# [14] = Drug uptake in Hartley guinea pig CSF at 100 mg/kg, po measured at 3 hrs; format: ADME, organism-based, Cavia porcellus, Cerebrospinal fluid; set-up: dose 100 mg/kg, route oral; settings: read-out: Drug uptake; summary of the method: as §6
# [15] = Intrinsic clearance in Hartley guinea pig hepatocytes at 2 uM after 60 to 120 mins; format: ADME, cell-based, Cavia porcellus, Hepatocyte; settings: read-out: CLH
# [16] = Unbound plasma concentration in Hartley guinea pig at 60 mg/kg, po measured at 5 hrs; format: ADME, organism-based, Cavia porcellus; set-up: dose 60 mg/kg, route oral; settings: in vivo; summary of the method: as §4
# [17] = Ratio of unbound drug level in brain to plasma in CD-1 mouse measured at 4 hrs; format: ADME; settings: CD-1, mouse, read-out: K(p,uu,brain); summary of the method: as §2
# [18] = test system: Brain; experiment: Fraction unbound in Sprague-Dawley rat brain at 60 mg/kg, po measured at 3 hrs; format: ADME, organism-based; set-up: dose 60 mg/kg, route oral; settings: in vivo; summary of the method: as §3
# [19] = test system: Brain; experiment: Fraction unbound in CD-1 mouse brain at 10 mg/kg, po measured at 1 hr; format: ADME, organism-based; set-up: dose 10 mg/kg, route oral; settings: in vivo; summary of the method: as §7
# [20] = Clearance in Hartley guinea pig liver microsomes at 1 uM after 20 mins by LC-MS/MS analysis in presence of NADPH; format: ADME, Cavia porcellus, Microsome; settings: read-out: CLH
# [21] = Intrinsic clearance in cynomolgus monkey hepatocytes at 2 uM after 60 to 120 mins; format: ADME, cell-based, Macaca fascicularis, Hepatocyte; settings: read-out: CLH
# [22] = Drug uptake in cynomolgus monkey CSF at 0.5 mg/kg, iv and 100 mg/kg, po measured at 2 hrs; format: ADME, organism-based, Macaca fascicularis, Cerebrospinal fluid; settings: read-out: Drug uptake
# Summary of the method: (§8)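 Female cynomolgus monkeys, 3 per dosing route; iv formulation PEG400/EtOH/water (40/10/50) solution; oral suspension in 1% CMC, 0.5% Tween 80, 5 mM citrate buffer; CSF concentration measured.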
# [23] = test system: Plasma; experiment: Unbound plasma concentration in CD-1 mouse at 3 mg/kg, iv and 10 mg/kg, po measured at 1 hr; format: ADME, organism-based; settings: in vivo
# Summary of the method: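 Male CD-1 mice, 3 per cohort, dosed 3 mg/kg iv and 10 mg/kg po; plasma drawn at 1 and 4 h, brains harvested from oral groups only. Formulations varied by compound: 40% PEG 400/10% EtOH/50% H₂O; 30% captisol in H₂O; iv 50 mM citrate in saline (pH 4); po 1% CMC/0.5% Tween/5 mM citrate in H₂O.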
# [24] = test system: Brain; experiment: Fraction unbound in Sprague-Dawley rat brain at 60 mg/kg, po measured at 1 hr; format: ADME, organism-based; set-up: dose 60 mg/kg, route oral; settings: in vivo; summary of the method: as §3
# [25] = Fraction unbound in Hartley guinea pig brain at 60 mg/kg, po measured at 5 hrs; format: ADME, organism-based, Cavia porcellus; set-up: dose 60 mg/kg, route oral; settings: in vivo
# [26] = Fraction unbound in Hartley guinea pig brain at 60 mg/kg, po measured at 8 hrs; format: ADME, organism-based, Cavia porcellus; set-up: dose 60 mg/kg, route oral; settings: in vivo
# [27] = Unbound plasma concentration in Hartley guinea pig at 60 mg/kg, po measured at 3 hrs; format: ADME, organism-based, Cavia porcellus; set-up: dose 60 mg/kg, route oral; settings: in vivo; summary of the method: as §4
# [28] = Fraction unbound in Hartley guinea pig brain at 60 mg/kg, po measured at 3 hrs; format: ADME, organism-based, Cavia porcellus; set-up: dose 60 mg/kg, route oral; settings: in vivo
# [29] = test system: Plasma; experiment: Unbound plasma concentration in cynomolgus monkey at 0.5 mg/kg, iv and 100 mg/kg, po measured at 2 hrs; format: ADME, organism-based, Macaca fascicularis; settings: in vivo
# Summary of the method: (§9)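 Female cynomolgus monkeys, three per dosing route, received 0.5 mg/kg iv and 100 mg/kg po. Unbound plasma concentration was reported at 2 h and 4 h post-dose.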
# [30] = Drug uptake in cynomolgus monkey CSF at 0.5 mg/kg, iv and 100 mg/kg, po measured at 4 hrs; format: ADME, organism-based, Macaca fascicularis, Cerebrospinal fluid; settings: read-out: Drug uptake; summary of the method: as §8
# [31] = test system: Plasma; experiment: Unbound plasma concentration in cynomolgus monkey at 0.5 mg/kg, iv and 100 mg/kg, po measured at 4 hrs; format: ADME, organism-based, Macaca fascicularis; settings: in vivo; summary of the method: as §9
# [32] = Drug uptake in Hartley guinea pig CSF at 60 mg/kg, po measured at 12 hrs; format: ADME, organism-based, Cavia porcellus, Cerebrospinal fluid; set-up: dose 60 mg/kg, route oral; settings: read-out: Drug uptake; summary of the method: as §6
# [33] = Dissociation constant, pKa of the compound by parallel capillary electrophoresis method; format: physicochemical
# Summary of the method: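 pKa determined by a 24-point parallel capillary electrophoresis method, quantitation by UV absorbance at 229 nm.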
# [34] = Drug uptake in Sprague-Dawley rat CSF at 60 mg/kg, po measured at 8 hrs; format: ADME, organism-based, Cerebrospinal fluid; set-up: dose 60 mg/kg, route oral; settings: read-out: Drug uptake; summary of the method: as §1
# [35] = test system: Cynomolgus monkey; experiment: Hepatic clearance in cynomolgus monkey at 0.5 mg/kg, iv; format: ADME, organism-based, Macaca fascicularis, Liver; set-up: dose 0.5 mg/kg, route intravenous; settings: in vivo
# [36] = test system: Plasma; experiment: Unbound plasma concentration in Sprague-Dawley rat at 60 mg/kg, po measured at 5 hrs; format: ADME, organism-based; set-up: dose 60 mg/kg, route oral; settings: in vivo; summary of the method: as §5
# [37] = Fraction unbound in Hartley guinea pig brain at 60 mg/kg, po measured at 1 hr; format: ADME, organism-based, Cavia porcellus; set-up: dose 60 mg/kg, route oral; settings: in vivo
smiles,measurement,setting,value
CN1C(=O)[C@]2(N=C1N)c1cc(-c3cccnc3F)ccc1O[C@H]1CCOC[C@@H]12,concentration at 3 h,[1],150 nM
same,"K(p,uu,brain)",[2],0.08
same,Drug uptake(free),[3],79 nM
same,Cp(f),[4],140 nM
same,Cp(f),[5],3100 nM
same,concentration at 5 h,[6],6.9 nM
same,concentration at 1 h,[7],290 nM
same,concentration at 8 h,[8],1.6 nM
same,concentration at 5 h,[9],200 nM
same,Cp(f),[10],38 nM
same,Drug uptake(free),[11],15 nM
same,Cp(f),[12],5.8 nM
same,Cmax,[13],120 nM
same,concentration at 3 h,[14],56 nM
same,CLint scaled at 2 µM,[15],9.7 mL/min/kg
same,Cp(f),[16],7 nM
same,Kp uu at 4 h,[17],0.19
same,Drug uptake(free),[18],66 nM
same,Drug uptake(free),[19],24 nM
same,CLint scaled at 1 µM,[20],17 mL/min/kg
same,CLint scaled at 2 µM,[21],5.8 mL/min/kg
same,concentration at 2 h,[22],110 nM
same,Cp(f),[23],300 nM
same,Drug uptake(free),[24],68 nM
same,Drug uptake(free),[25],12 nM
same,Drug uptake(free),[26],5.2 nM
same,Cp(f),[27],23 nM
same,Drug uptake(free),[28],34 nM
same,Cp(f),[29],3200 nM
same,concentration at 4 h,[30],84 nM
same,Cp(f),[31],1700 nM
same,concentration at 12 h,[32],2.6 nM
same,pKa,[33],5.8
same,concentration at 8 h,[34],130 nM
same,CLH,[35],22 mL/min/kg
same,Cp(f),[36],2700 nM
same,Drug uptake(free),[37],19 nM
